# High-throughput results deposited in PubChem by several laboratories.
# In the library only some 8.9% were active in any assay of this set; here they are far more common.
# Dynein cargo inh: inhibitors of GR-EGFP nuclear translocation, primary screen, dynein cargo transport inhibitor project, imaging, high-content, 3617.4 mouse cells; AID 1381, 2008; 0.47% of 220,000 active; test concentration mostly 20 µM; stimulated with dexamethasone, 1 µM; stronger effect = lower value; z-score, hits read low;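 active means plate z-score of nuclear minus cytoplasmic receptor signal below a set negative limit, without overly bright fluorescence or cell loss, cut at about -3.5 in these data, passing the limit was not always enough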;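 further: z-score of nuclear minus cytoplasmic ring GR-EGFP intensity difference per well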
#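 Also added – dexamethasone, 1.0 µM final · Buffer or medium – tet-free, stripped-serum medium · Schedule – induction 48 h, compound 1 h, agonist 30 min · Detection – formaldehyde fixation, Hoechst nuclear stain, 10x automated fluorescence imaging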
# HSV augment: enhancers of HSV replication in host cells, fold increase, host cell viability; HSV replication augmentation in cells; maximum fold increase; 0.005% of 220,000 active; AID 1956, 2009; in the data active means maximum fold increase above about 1.5; tested in PC3 cells
# MT stabilize HCS: microtubule stabilizers in HeLa cells, primary screen, imaging, high-content imaging; % tubulin-high responders, % at 10 µM; HeLa tubulin immunostaining HCS, 24 h; share of cells brighter than vehicle mean+2SD; 0.83% of 200,000 active;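 active means plate Z-score above 3 for both tubulin-high and condensed-nucleus cell shares, with cell loss under 80%, at 10 µM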;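 further: anti alpha tubulin signal scored within the nucleus-defined area of each cell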
# Lmaj promast: Leishmania major promastigote growth inhibition, primary screen; Leishmania major promastigotes, resazurin fluorescence viability; inhibition, % at 10 µM; 9% of 200,000 active; AID 1063, 2008; in the data active means inhibition above about 50%;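 further: promastigotes grown with compound for 44 hours at 28 °C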
# b-catenin transl: modulators of beta-catenin nuclear translocation, primary screen, imaging, HeLa cells, immunofluorescence, high-content. nuclear translocation activity, % at 5 µM. 0.3% of 190,000 active;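 active means nuclear translocation activity above 50% at 5 µM, with a well cell count of 50 or more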;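 further: per-cell ratio of nuclear to cytoplasmic median beta-catenin stain intensity; plate controls were DMSO negative control for no effect and GSK-3 inhibitor IX positive control for full effect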
#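 Signal – beta-catenin immunofluorescence imaging with DAPI · Test system – human HeLa cell line · Dosing – 5 µM primary single dose, 0.1% DMSO, 0.02–20 µM confirmation series · Measure – % activation, nuclear-to-cytoplasmic median beta-catenin signal ratio per cell · Incubation – 24 h compound exposure at 37°C, 5% CO2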
# Numbers without * were called inactive; i = inactive; . = not tested or not shown.
SMILES,Dynein cargo inh,HSV augment,MT stabilize HCS,Lmaj promast,b-catenin transl
Cc1c(C(=O)NC2CCCc3ccccc32)oc2ccc(S(=O)(=O)N3CCCCC3)cc12 (centres undefined),1.5,i,5,4,-2
O=C(Nc1ccc(N2CCCC2)cc1)c1ccc2ccccc2c1,-1,i,5,36,.
COc1cc(Nc2c3c(nc4ccccc24)CCCC3)cc(OC)c1OC,-1.3,i,6,66*,0
O=C(NCCc1c[nH]c2ccccc12)C1CCN(S(=O)(=O)c2ccccc2F)CC1,-0.31,i,2,98*,-1
CC(C)(C)NC(=O)CN(c1cccc([N+](=O)[O-])c1)S(=O)(=O)c1ccccc1,-0.0083,i,3,0,0
CC1(C)CC(=O)C2=C(C1)NC1=C(C(=O)c3ccccc31)C2c1cccnc1 (centres undefined),1.8,i,2,25,0
CCOc1cc(-c2nc(C)c(C(C)=O)n2O)ccc1OCC(=O)Nc1ccc(F)cc1,0.21,i,6,13,2
COc1cccc(CNC(=O)c2cc3oc4ccccc4c3n2C)c1OC,-0.9,i,2,-6,.
CCCCNc1cc(C(=O)O)cc(S(N)(=O)=O)c1Oc1ccccc1,1.4,i,4,-7,1
CCc1nnc(NC(=O)CSc2nc(C)c3c(c2C#N)CCCC3)s1,0.23,i,26*,-1,4
Cc1ccsc1C(=O)Nc1ccc(F)c([N+](=O)[O-])c1,0.13,i,1,42,.
Oc1ccc(Br)cc1-c1nc2cnccn2c1NC1CCCC1,-0.21,i,4,4,.
O=C(CCn1c(=O)c2ccccc2n(CC(=O)NC2CCCC2)c1=O)NCc1ccco1,-1,i,3,100*,-10
Cc1ccc2nc(N/N=C\c3ccc([N+](=O)[O-])o3)nc(-c3ccccc3)c2c1,-1.9,.,7,98*,.
N=c1sccn1CC(=O)N1N=C(c2ccc(Cl)cc2)CC1c1ccco1 (centres undefined),-0.6,i,3,63*,4
CCC(=O)NC(c1cccs1)c1cc(Cl)c2cccnc2c1O (centres undefined),-0.091,i,3,98*,2
Cn1cc(CN2CCCC(C(=O)c3ccc(-c4ccccc4)c(F)c3)C2)cn1 (centres undefined),0.18,i,2,87*,6
CSc1ccc(CN2CCN(CC=C(C)C)C(CCO)C2)cc1 (centres undefined),-0.44,i,6,65*,0
CCOc1ccc(OCc2ccc(C(=O)N(CC)CC)cc2)cc1,0.043,i,5,7,-2
Cc1cc(NC(=O)c2ccc([N+](=O)[O-])o2)ccc1NC(=O)c1ccco1,-1.6,i,30,100*,-1
O=C(CSc1nc2cc(Cl)ccc2s1)NC(=O)NCc1ccco1,-0.78,i,4,-4,-4
CCCNC(=O)CNC(=S)N(Cc1cc(OC)c(OC)c(OC)c1)C1CCCC1,0.092,i,2,54*,-1
c1ccc2c(c1)OCC(c1csc3ncnc(N4CCCC4)c13)O2 (centres undefined),0.28,i,2,20,-10
CCOC(=O)c1sc(Nc2nc(OC)cc(OC)n2)nc1C,0.28,i,3,54*,0
COc1ccccc1NC(=O)c1cc(C(=O)Nc2ccccc2OC)cc(N2C(=O)CCC2=O)c1,-0.25,i,2,-5,-1
SMILES,Dynein cargo inh,HSV augment,MT stabilize HCS,Lmaj promast,b-catenin transl
c1ccc(-c2ccccc2OCCCCN2CCCCC2)cc1,-0.24,i,4,95*,-2
COc1ccc2[nH]c(C)c(CCN(Cc3cccs3)C(=S)Nc3cccc(F)c3)c2c1,0.32,i,2,50*,2
O=C(CN1CCN(c2ccc(F)cc2)CC1)c1ccc2c(c1)OCO2,0.48,.,2,88*,1
COc1ccc2[nH]c(=O)c(CN(CC3CCCO3)C(=S)Nc3ccccc3)cc2c1 (centres undefined),-0.26,i,4,40,0
Cc1nc(-c2c(C(F)(F)F)noc2-c2ccc(O)cc2O)cs1,0.17,i,3,-7,-1
Nc1nc2ccccc2n1C(=O)CCc1ccccc1,0.83,i,11,-3,.
CCc1cc(OCCOCCN(C)C)ccc1Cl,1.9,i,4,98*,-3
CCOc1cc(CNCCc2ccc(S(N)(=O)=O)cc2)ccc1OCc1ccccc1,0.63,i,3,100*,5
CCc1nn(CC(=O)NCCCN(CC)c2cccc(C)c2)c(=O)c2cc3occc3n12,-1.1,i,2,-3,1
CCN1C(=O)c2cccc3c(S(=O)(=O)NCc4cccnc4)ccc1c23,0.83,i,1,70*,0
Cc1ccc(-c2nc(SCC(=O)Nc3cc(S(=O)(=O)N4CCCCC4)ccc3Cl)n[nH]2)cc1,-0.96,i,2,58*,1
